The results in this text go back to ChEMBL document CHEMBL2417369, “Synthesis and evaluation of heteroaryl substituted diazaspirocycles as scaffolds to probe the ATP-binding site of protein kinases” (Bioorg Med Chem, 2013).

In assay [1] the target is Ribosomal protein S6 kinase alpha-5 (Homo sapiens, UniProt O75582). The assay is described as follows: Inhibition of MSK1 (unknown origin) at 30 uM by microfluidic mobility shift assay relative to control. An outline of the steps:
(§1)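 Single-point screen in a 24-enzyme kinase panel using a microfluidic assay. Each compound was tested at […] with ATP at roughly the Km for each enzyme. The pan-AGC inhibitor H-89 served as an internal control on every plate.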

For assay [2], the target named is T1, Serine/threonine-protein kinase D2 (Homo sapiens) (UniProt Q9BZL6).
T1 sequence (whole entry): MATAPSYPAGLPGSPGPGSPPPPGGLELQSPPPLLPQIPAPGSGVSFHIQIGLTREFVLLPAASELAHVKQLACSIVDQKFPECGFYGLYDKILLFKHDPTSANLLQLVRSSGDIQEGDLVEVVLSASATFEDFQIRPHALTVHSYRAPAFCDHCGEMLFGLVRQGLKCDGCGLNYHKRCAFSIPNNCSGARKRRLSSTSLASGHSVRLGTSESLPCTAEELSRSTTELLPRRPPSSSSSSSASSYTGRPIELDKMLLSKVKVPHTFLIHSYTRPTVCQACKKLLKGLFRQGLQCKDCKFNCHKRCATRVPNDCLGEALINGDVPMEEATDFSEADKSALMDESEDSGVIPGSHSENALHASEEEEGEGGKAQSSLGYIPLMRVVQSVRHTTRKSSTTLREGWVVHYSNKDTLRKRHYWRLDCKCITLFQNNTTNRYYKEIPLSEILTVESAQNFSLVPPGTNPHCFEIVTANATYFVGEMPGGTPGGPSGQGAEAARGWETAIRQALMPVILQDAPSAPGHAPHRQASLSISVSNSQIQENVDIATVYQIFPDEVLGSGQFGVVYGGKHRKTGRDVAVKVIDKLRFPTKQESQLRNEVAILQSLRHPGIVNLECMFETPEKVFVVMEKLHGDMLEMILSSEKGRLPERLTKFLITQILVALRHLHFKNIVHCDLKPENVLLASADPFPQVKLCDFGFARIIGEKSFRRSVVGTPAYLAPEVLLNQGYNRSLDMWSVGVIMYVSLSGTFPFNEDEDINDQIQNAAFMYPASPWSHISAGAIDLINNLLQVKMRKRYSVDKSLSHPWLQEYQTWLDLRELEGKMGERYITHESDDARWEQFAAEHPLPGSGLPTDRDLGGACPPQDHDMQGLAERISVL
Put plainly: Inhibition of PKD2 (unknown origin) at 30 uM by microfluidic mobility shift assay relative to control. An outline of the steps: as §1

In assay [3] the target is Tyrosine-protein kinase Lyn (Homo sapiens, UniProt P07948). Put plainly: Inhibition of LYN (unknown origin) at 30 uM by microfluidic mobility shift assay relative to control. An outline of the steps:
as §1

Assay [4] has as its target T2, Aurora kinase A (Homo sapiens) (UniProt O14965).
T2 sequence (whole entry): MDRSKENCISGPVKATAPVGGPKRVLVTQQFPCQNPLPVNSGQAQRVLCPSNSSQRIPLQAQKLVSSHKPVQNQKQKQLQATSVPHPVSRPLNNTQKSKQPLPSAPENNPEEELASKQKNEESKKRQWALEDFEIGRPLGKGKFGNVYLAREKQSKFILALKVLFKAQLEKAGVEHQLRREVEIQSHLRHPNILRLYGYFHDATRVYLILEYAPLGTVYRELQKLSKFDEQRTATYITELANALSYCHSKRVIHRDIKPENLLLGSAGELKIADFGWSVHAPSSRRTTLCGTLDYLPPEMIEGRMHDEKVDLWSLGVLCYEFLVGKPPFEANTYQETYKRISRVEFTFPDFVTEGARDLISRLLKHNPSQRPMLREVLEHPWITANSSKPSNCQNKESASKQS
Put plainly: Inhibition of AURA (unknown origin) at 30 uM by microfluidic mobility shift assay relative to control. The method, boiled down:
as §1

For assay [5], the target named is Mitogen-activated protein kinase 14 (Homo sapiens) (UniProt Q16539). Put plainly: Inhibition of p38alpha (unknown origin) at 30 uM by microfluidic mobility shift assay relative to control. An outline of the steps:
as §1

Assay [6] deals with Tyrosine-protein kinase Lck (Homo sapiens, UniProt P06239). Put plainly: Inhibition of LCK (unknown origin) at 30 uM by microfluidic mobility shift assay relative to control. An outline of the steps:
as §1

The target in assay [7] is RAC-alpha serine/threonine-protein kinase (Homo sapiens, UniProt P31749). Put plainly: Inhibition of AKT1 (unknown origin) at 30 uM by microfluidic mobility shift assay relative to control. An outline of the steps: as §1
Chain of RAC-alpha serine/threonine-protein kinase (P31749 whole entry): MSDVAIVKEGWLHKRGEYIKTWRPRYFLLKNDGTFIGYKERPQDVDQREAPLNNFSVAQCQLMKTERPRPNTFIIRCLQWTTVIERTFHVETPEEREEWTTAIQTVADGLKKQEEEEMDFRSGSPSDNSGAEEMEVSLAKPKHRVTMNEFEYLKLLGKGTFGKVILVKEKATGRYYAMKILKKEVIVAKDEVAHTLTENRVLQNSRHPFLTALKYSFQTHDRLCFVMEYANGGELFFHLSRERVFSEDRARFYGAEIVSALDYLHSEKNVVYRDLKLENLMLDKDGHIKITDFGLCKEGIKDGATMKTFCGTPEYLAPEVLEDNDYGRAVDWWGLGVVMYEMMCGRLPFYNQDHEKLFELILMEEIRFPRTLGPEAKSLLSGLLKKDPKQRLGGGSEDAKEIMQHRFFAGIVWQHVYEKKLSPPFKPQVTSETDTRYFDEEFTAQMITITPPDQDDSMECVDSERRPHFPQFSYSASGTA
For assay [8], the target named is MAP kinase-activated protein kinase 2 (Homo sapiens) (UniProt P49137). Put plainly: Inhibition of MK2 (unknown origin) at 30 uM by microfluidic mobility shift assay relative to control. An outline of the steps: as §1
Assay [9] concerns the target Tyrosine-protein kinase ABL1 (Homo sapiens, UniProt P00519). Put plainly: Inhibition of ABL (unknown origin) at 30 uM by microfluidic mobility shift assay relative to control. The method, boiled down: as §1
Assay [10] deals with Mitogen-activated protein kinase 3 (Homo sapiens, UniProt P27361). Put plainly: Inhibition of ERK1 (unknown origin) at 30 uM by microfluidic mobility shift assay relative to control. An outline of the steps: as §1
Chain of Mitogen-activated protein kinase 3 (P27361 whole entry): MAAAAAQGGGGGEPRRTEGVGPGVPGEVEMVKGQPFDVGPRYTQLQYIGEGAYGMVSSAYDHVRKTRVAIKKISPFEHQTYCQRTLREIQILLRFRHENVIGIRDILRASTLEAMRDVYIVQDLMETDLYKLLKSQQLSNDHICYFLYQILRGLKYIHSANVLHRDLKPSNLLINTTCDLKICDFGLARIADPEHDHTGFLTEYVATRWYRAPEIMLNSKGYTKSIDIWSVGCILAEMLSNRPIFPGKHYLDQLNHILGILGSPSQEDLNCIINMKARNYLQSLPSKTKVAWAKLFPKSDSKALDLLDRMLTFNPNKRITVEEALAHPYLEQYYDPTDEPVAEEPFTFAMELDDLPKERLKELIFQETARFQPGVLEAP
The target of assay [11] is Glycogen synthase kinase-3 beta (Homo sapiens, UniProt P49841). The assay is described as follows: Inhibition of GSK3beta (unknown origin) at 30 uM by microfluidic mobility shift assay relative to control. An outline of the steps:
as §1

The species named for another assay is Homo sapiens. Put plainly: Inhibition of PKA (unknown origin) at 30 uM by microfluidic mobility shift assay relative to control. An outline of the steps: as §1
For assay [12], the target named is T3, Serine/threonine-protein kinase Chk1 (Homo sapiens) (UniProt O14757).
T3 sequence (whole entry): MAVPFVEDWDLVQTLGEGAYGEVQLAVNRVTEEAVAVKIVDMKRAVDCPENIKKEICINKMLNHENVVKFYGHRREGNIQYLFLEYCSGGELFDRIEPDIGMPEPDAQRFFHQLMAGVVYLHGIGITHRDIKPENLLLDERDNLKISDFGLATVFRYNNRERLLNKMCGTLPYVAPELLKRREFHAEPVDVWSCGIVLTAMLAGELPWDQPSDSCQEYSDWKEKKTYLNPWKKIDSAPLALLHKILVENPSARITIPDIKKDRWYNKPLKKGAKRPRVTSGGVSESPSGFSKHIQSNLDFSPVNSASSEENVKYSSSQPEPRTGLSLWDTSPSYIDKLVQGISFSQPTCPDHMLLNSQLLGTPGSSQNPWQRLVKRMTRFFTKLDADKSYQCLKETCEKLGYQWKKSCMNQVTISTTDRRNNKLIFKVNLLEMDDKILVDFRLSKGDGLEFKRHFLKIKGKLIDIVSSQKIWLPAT
The assay is described as follows: Inhibition of CHK1 (unknown origin) at 30 uM by microfluidic mobility shift assay relative to control. An outline of the steps: as §1

Assay [13] concerns the target Insulin receptor (Homo sapiens) (UniProt P06213). Put plainly: Inhibition of INSR (unknown origin) at 30 uM by microfluidic mobility shift assay relative to control. The method, boiled down:
as §1

Assay [14] concerns the target Serine/threonine-protein kinase Chk2 (Homo sapiens, UniProt O96017). Put plainly: Inhibition of CHK2 (unknown origin) at 30 uM by microfluidic mobility shift assay relative to control. An outline of the steps:
as §1

In assay [15] the target is Mitogen-activated protein kinase 1 (Homo sapiens, UniProt P28482). The assay is described as follows: Inhibition of ERK2 (unknown origin) at 30 uM by microfluidic mobility shift assay relative to control. An outline of the steps:
as §1

Chain of Mitogen-activated protein kinase 14 (Homo sapiens) (Q16539 whole entry): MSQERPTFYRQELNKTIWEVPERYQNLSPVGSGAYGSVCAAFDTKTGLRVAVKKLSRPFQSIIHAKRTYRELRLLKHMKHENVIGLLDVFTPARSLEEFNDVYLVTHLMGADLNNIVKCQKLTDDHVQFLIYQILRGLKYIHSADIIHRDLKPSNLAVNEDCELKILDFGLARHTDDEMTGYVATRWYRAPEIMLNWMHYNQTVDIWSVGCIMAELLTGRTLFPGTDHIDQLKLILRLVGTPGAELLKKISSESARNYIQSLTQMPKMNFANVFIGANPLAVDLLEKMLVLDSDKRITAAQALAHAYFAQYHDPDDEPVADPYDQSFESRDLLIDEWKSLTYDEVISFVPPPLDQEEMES
Chain of Tyrosine-protein kinase Lyn (P07948 2-512 limits assumed): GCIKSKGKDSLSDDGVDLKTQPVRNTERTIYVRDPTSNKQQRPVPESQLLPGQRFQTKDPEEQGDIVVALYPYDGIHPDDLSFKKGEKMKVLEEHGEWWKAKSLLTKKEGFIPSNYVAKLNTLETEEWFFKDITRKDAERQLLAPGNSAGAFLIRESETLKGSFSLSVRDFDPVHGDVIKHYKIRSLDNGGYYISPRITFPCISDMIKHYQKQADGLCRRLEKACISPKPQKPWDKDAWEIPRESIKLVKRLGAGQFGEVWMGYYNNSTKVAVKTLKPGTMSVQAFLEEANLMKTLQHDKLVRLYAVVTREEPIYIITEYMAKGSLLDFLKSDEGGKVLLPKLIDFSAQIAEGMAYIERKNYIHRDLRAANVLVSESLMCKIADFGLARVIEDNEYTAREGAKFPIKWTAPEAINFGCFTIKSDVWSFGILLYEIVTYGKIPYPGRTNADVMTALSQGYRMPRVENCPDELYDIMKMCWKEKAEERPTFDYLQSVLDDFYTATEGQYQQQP
Chain of Tyrosine-protein kinase Lck (P06239 2-509 limits assumed): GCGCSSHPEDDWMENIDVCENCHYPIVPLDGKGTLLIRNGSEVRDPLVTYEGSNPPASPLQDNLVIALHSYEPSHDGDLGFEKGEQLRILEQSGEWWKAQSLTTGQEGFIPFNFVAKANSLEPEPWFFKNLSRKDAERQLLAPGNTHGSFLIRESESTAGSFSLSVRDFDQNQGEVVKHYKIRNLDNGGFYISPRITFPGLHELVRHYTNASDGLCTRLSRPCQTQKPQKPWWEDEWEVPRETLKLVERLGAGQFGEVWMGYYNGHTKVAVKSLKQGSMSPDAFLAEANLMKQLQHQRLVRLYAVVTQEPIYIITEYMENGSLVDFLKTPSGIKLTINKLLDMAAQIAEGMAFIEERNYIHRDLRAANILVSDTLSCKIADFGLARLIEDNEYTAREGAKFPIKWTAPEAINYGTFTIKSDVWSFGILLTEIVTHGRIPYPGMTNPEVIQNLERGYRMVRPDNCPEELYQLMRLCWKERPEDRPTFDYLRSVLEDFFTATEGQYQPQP
Chain of Mitogen-activated protein kinase 1 (P28482 whole entry): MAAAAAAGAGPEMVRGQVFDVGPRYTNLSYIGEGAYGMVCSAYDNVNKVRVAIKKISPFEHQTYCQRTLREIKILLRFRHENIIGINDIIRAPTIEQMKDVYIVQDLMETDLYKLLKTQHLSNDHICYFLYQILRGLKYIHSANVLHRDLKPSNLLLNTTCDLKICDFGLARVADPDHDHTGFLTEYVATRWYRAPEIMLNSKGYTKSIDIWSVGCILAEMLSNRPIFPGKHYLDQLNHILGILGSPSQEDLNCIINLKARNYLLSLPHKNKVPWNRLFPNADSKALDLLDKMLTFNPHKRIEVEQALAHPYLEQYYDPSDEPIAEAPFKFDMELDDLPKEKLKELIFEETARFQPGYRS
Chain of Insulin receptor (Homo sapiens) (P06213 28-758 limits assumed): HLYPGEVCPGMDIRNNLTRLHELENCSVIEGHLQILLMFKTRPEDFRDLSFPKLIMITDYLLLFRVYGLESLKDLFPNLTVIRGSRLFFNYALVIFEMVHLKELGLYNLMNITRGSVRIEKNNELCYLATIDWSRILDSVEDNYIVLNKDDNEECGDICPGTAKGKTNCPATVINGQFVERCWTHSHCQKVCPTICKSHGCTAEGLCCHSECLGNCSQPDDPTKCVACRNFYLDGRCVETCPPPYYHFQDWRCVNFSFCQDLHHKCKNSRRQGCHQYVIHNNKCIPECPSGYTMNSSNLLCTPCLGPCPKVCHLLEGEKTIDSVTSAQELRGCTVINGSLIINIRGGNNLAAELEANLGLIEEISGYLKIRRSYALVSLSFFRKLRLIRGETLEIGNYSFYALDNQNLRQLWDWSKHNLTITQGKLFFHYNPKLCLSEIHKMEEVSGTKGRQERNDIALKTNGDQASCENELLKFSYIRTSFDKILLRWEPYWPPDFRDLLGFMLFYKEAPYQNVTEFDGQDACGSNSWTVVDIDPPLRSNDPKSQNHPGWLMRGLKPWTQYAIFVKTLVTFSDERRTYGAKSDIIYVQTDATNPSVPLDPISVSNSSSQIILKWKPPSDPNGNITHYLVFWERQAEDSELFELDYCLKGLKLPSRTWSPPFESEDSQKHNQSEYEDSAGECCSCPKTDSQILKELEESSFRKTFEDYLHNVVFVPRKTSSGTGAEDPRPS
Chain of Insulin receptor (Homo sapiens) (P06213 763-1382 limits assumed): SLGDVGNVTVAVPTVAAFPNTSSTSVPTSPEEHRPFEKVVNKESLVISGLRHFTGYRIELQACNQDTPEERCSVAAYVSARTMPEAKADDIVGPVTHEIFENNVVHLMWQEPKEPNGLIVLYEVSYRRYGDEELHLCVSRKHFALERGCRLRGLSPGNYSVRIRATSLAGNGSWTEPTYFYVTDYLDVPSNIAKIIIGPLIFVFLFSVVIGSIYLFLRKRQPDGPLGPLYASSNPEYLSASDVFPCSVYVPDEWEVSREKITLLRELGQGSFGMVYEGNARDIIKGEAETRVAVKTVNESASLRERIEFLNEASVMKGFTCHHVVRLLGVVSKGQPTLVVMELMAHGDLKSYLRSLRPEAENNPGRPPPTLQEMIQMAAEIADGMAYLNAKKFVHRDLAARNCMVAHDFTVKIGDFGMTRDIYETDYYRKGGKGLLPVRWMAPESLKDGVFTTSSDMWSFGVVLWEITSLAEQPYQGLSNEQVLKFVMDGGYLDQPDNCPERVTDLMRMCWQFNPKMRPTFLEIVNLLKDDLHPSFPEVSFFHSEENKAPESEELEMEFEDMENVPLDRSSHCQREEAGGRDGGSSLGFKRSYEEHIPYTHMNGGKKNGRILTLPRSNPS
Chain of Glycogen synthase kinase-3 beta (P49841 whole entry, looked up): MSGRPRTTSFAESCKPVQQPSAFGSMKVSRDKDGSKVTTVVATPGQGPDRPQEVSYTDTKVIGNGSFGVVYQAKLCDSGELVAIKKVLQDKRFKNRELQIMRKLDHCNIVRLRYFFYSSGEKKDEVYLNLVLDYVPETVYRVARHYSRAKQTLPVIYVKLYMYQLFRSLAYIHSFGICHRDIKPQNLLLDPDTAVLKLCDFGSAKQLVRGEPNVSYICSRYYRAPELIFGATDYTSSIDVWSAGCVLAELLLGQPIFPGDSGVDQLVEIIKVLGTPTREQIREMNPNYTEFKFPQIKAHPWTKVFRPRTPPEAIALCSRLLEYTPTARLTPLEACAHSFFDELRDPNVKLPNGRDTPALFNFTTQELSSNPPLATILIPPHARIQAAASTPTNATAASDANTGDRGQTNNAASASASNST
Chain of Serine/threonine-protein kinase Chk2 (O96017 whole entry): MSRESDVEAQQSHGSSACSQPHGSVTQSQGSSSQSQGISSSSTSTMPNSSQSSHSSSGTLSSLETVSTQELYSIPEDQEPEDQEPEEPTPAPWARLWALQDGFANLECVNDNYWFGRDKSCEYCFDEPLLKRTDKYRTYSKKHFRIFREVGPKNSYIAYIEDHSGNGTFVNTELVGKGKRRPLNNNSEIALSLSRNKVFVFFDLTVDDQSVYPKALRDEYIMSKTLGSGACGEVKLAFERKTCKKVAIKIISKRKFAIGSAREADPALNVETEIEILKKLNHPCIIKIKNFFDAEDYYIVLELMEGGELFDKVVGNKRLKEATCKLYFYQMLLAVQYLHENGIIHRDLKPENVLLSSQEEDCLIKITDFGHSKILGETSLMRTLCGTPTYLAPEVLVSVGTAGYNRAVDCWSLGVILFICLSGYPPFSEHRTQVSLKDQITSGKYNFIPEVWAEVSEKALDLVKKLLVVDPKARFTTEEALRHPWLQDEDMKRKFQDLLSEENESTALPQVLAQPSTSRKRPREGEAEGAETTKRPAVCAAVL

As to `O=C(O)C1CCC2(CCN(c3ncnc4[nH]cnc34)CC2)NC1` (racemic), the inhibition – broadly, how much of the control response was suppressed – in assay [1] worked out at 51%; in assay [2] it was 44%; in assay [3] it was 16%; in assay [4], 95%; in assay [5], 21%; in assay [6], 15%. Besides, the inhibition was 40% in assay [7]; 21% in [8]; 2% in assay [9]; 36% in assay [10]; 28% in assay [11]; 78% in the assay listed under Homo sapiens. The inhibition in assay [12] was 0%; in [13] it was 44%; in assay [14] it was 2%; in assay [15], 37%.
Regarding `O=C(C1CCC2(CCN(c3ncnc4[nH]cnc34)CC2)NC1)N1CCOCC1` (racemic), the inhibition amounted to 62% in [1]; 27% in [2]; 17% in assay [3]; 72% in [4]; 9% in assay [5]; 16% in [6]. The inhibition in [7] is 66%; in assay [8], 11%; in assay [9], 28%; in [10] it was 18%; in assay [11], 9%; in the assay listed under Homo sapiens it was 85%. Moreover, the inhibition in assay [12] was 65%; in assay [13], 16%; in [14], 29%; in [15], 20%.
Consider `COC(=O)C1CCC2(CCN(c3ncnc4[nH]cnc34)CC2)NC1` (racemic), for which the inhibition in assay [1] was 48%; in assay [2] it was 36%; in [3], 16%; in assay [4] it was 64%; in assay [5], 8%; in [6], 16%. The inhibition stood at 61% in [7]; 6% in assay [8]; 18% in assay [9]; 14% in assay [10]; 12% in assay [11]; 87% in the assay listed under Homo sapiens. Further, the inhibition in assay [12] was 36%; in assay [13], 10%; in assay [14], 16%; in [15] it was 19%.
For the compound `c1nc(N2CCC3(CCCNC3)CC2)c2nc[nH]c2n1`, the inhibition in assay [1] came to 98%; in assay [2], 91%; in assay [3], 70%; in [4] it was 67%; in [5] it was 0%; in assay [6], 64%. The inhibition is 98% in [7]; 74% in assay [8]; 82% in assay [9]; 55% in assay [10]; 49% in assay [11]; 100% in the assay listed under Homo sapiens. Moreover, the inhibition in assay [12] amounted to 97%; in assay [13], 4%; in [14] it was 72%; in assay [15], 50%.
For `c1ccc(CC2CCC3(CCN(c4ncnc5[nH]cnc45)CC3)NC2)cc1` (racemic), the inhibition in assay [1] was determined as 75%; in assay [2], 30%; in [3], 35%; in assay [4], 89%; in assay [5] it was 6%; in assay [6], 44%. Moreover, the inhibition amounted to 80% in assay [7]; 15% in [8]; 31% in assay [9]; 31% in assay [10]; 14% in assay [11]; 95% in the assay filed under Homo sapiens. Besides, the inhibition in [12] amounted to 67%; in assay [13] it was 18%; in assay [14], 58%; in assay [15], 41%.
Regarding `c1nc(N2CCC3(CCCOC3)CC2)c2nc[nH]c2n1`, the inhibition was determined as 45% in [1]; 17% in [2]; 34% in assay [3]; 67% in assay [4]; 3% in [5]; 37% in assay [6]. Besides, the inhibition in assay [7] stood at 25%; in [8], 15%; in assay [9], 33%; in [10], 41%; in assay [11] it was 66%; in the assay filed under Homo sapiens, 67%. Besides, the inhibition in [12] amounted to 26%; in assay [13] it was 2%; in assay [14], 28%; in assay [15], 35%.
Consider `O=S(=O)(c1cccc2cnccc12)N1CCC2(CC1)CC(O)CCN2` (racemic), for which the inhibition came out at 86% in [1]; 38% in assay [2]; 25% in [3]; 39% in assay [4]; 1% in assay [5]; 26% in [6]. For the same compound, the inhibition in assay [7] turned out to be 36%; in assay [8], 1%; in assay [9], 12%; in assay [10], 20%; in assay [11] it was 51%; in the assay filed under Homo sapiens, 92%. In addition, the inhibition was 60% in assay [12], 0% in assay [13], 50% in assay [14] and 9% in assay [15].
As for `O=S(=O)(c1cccc2cnccc12)N1CCC2(CCNC2)CC1`, the inhibition was found to be 41% in assay [1]; 19% in assay [2]; 3% in assay [3]; 51% in assay [4]; 9% in assay [5]; 10% in [6]. In addition, the inhibition in [7] was found to be 18%; in assay [8] it was 13%; in [9], 0%; in assay [10] it was 14%; in [11] it was 1%; in the assay listed under Homo sapiens, 76%. In addition, the inhibition was 46% in [12], 4% in [13], 59% in assay [14] and 4% in assay [15].
